Measurements reported in ChEMBL document CHEMBL1240400, “Comparative in vitro activities of nemonoxacin (TG-873870), a novel nonfluorinated quinolone, and other quinolones against clinical isolates” (2010).
≈ marks a conversion by molar mass, not a printed value.

Legend:
Format in all cases: functional
Staphylococcus = assay: Antibacterial activity against methicillin resistant coagulase negative Staphylococcus by broth dilution method
[1] = test system: Staphylococcus epidermidis; assay: Antibacterial activity against methicillin resistant coagulase negative Staphylococcus epidermidis by broth dilution method
Escherichia coli [2] = assay: Antibacterial activity against ciprofloxacin resistant Escherichia coli by broth dilution method
Procedure, shortened: (§1)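 Clinical isolates tested by CLSI broth microdilution in panels holding serial twofold drug dilutions in cation-adjusted Mueller-Hinton broth. Final inoculum 5 × 10^5 CFU/ml was made from a 0.5 McFarland suspension. Plates were incubated overnight at 35°C in ambient air, and the MIC was read as the lowest concentration inhibiting growth. Quality control strains were included in each run.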

Escherichia coli [3] = assay: Antibacterial activity against ciprofloxacin susceptible Escherichia coli by broth dilution method
Procedure, shortened: (§2)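 Broth microdilution per CLSI in panels spanning a dilution range of each agent. Cation-adjusted Mueller-Hinton broth, final inoculum 5 × 10^5 CFU/ml from a 0.5 McFarland suspension. Incubated overnight at 35°C in ambient air, with quality control strains in each run. MIC reported; values at or below the lowest concentration tested are given as that concentration.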

Klebsiella pneumoniae = assay: Antibacterial activity against Klebsiella pneumoniae by broth dilution method; procedure, shortened: as §2
Proteus mirabilis = assay: Antibacterial activity against Proteus mirabilis by broth dilution method
Citrobacter freundii = assay: Antibacterial activity against Citrobacter freundii by broth dilution method; procedure, shortened: as §2
Streptococcus pneumoniae [4] = assay: Antibacterial activity against Levofloxacin resistant Streptococcus pneumoniae by broth dilution method
Procedure, shortened: (§3)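 Streptococcus pneumoniae clinical isolates tested by CLSI broth microdilution. A 0.5 McFarland suspension was diluted into Mueller-Hinton broth with 3% lysed horse blood, then tested against serial drug dilutions. Plates were incubated overnight at 35°C in ambient air, and the MIC was read as the lowest inhibitory concentration. Quality control strains were included in each run.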

Streptococcus pyogenes = assay: Antibacterial activity against Streptococcus pyogenes by broth dilution method
Procedure, shortened: (§4)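 Streptococci were tested by CLSI broth microdilution in Mueller-Hinton broth with 3% lysed horse blood, seeded from a 0.5 McFarland suspension. Incubated overnight at 35°C in ambient air, with quality control strains in each run. MIC taken over a per-agent dilution range.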

Streptococcus viridans = assay: Antibacterial activity against Streptococcus viridans by broth dilution method; procedure, shortened: as §4
Acinetobacter baumannii = assay: Antibacterial activity against Acinetobacter baumannii by broth dilution method; procedure, shortened: as §2
Pseudomonas aeruginosa = assay: Antibacterial activity against Pseudomonas aeruginosa by broth dilution method
Haemophilus influenzae = assay: Antibacterial activity against Haemophilus influenzae by broth dilution method
Procedure, shortened: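 Broth microdilution per CLSI using Haemophilus Test Medium broth, seeded from a 0.5 McFarland suspension. Incubated overnight at 35°C in ambient air, with quality control strains in each run. MIC read against a tested dilution range; values at the low limit are given as the lowest concentration.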

Neisseria gonorrhoeae [5] = assay: Antibacterial activity against ciprofloxacin resistant Neisseria gonorrhoeae isolates by broth dilution method
Procedure, shortened: (§5)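 Neisseria gonorrhoeae clinical isolates tested by CLSI broth microdilution in Mueller-Hinton broth with 3% lysed horse blood, inoculated from a 0.5 McFarland suspension. Plates were incubated overnight at 35°C in 5% CO2, and the MIC was read as the lowest inhibitory concentration. Quality control strains were included in each run.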

Neisseria gonorrhoeae [6] = assay: Antibacterial activity against levofloxacin resistant Neisseria gonorrhoeae isolates by broth dilution method; procedure, shortened: as §5
Neisseria gonorrhoeae [7] = assay: Antibacterial activity against moxifloxacin resistant Neisseria gonorrhoeae isolates by broth dilution method; procedure, shortened: as §5
Staphylococcus aureus [8] = assay: Antibacterial activity against methicillin susceptible Staphylococcus aureus by broth dilution method
Staphylococcus aureus [9] = assay: Antibacterial activity against ciprofloxacin susceptible and methicillin resistant Staphylococcus aureus by broth dilution method; procedure, shortened: as §1
Staphylococcus aureus [10] = assay: Antibacterial activity against ciprofloxacin and methicillin resistant Staphylococcus aureus by broth dilution method; procedure, shortened: as §1
Enterococcus faecalis [11] = assay: Antibacterial activity against Enterococcus faecalis by broth dilution method
Enterococcus faecalis [12] = assay: Antibacterial activity against vancomycin resistant Enterococcus faecalis by broth dilution method
Enterococcus faecium [13] = assay: Antibacterial activity against Enterococcus faecium by broth dilution method; procedure, shortened: as §1
Enterococcus faecium [14] = assay: Antibacterial activity against vancomycin resistant Enterococcus faecium by broth dilution method; procedure, shortened: as §1
Enterobacter cloacae = assay: Antibacterial activity against Enterobacter cloacae by broth dilution method
Streptococcus pneumoniae [15] = assay: Antibacterial activity against Levofloxacin susceptible Streptococcus pneumoniae by broth dilution method; procedure, shortened: as §3
Streptococcus agalactiae = assay: Antibacterial activity against Streptococcus agalactiae by broth dilution method; procedure, shortened: as §4

Work on `O=C(O)c1cn(C2CC2)c2cc(N3CCNCC3)c(F)cc2c1=O` [CIPROFLOXACIN] yielded an MIC50 (Staphylococcus) of 0.5 µg/mL (≈ 1.51 µM), an MIC90 (Staphylococcus) greater than 16 µg/mL and an MIC50 [1] of 0.5 µg/mL (≈ 1.51 µM). It also gave an MIC90 [1] greater than 16 µg/mL, an MIC50 (Escherichia coli [2]) greater than 16 µg/mL and an MIC90 (Escherichia coli [2]) greater than 16 µg/mL. It also gave an MIC50 (Escherichia coli [3]) of 0.25 µg/mL (≈ 0.754 µM), an MIC90 (Escherichia coli [3]) of 1 µg/mL (≈ 3.02 µM) and an MIC50 (Klebsiella pneumoniae) of 4 µg/mL (≈ 12.1 µM). For the same compound, the MIC90 (Klebsiella pneumoniae) was greater than 16 µg/mL, the MIC50 (Proteus mirabilis) was 2 µg/mL (≈ 6.04 µM) and the MIC90 (Proteus mirabilis) was greater than 16 µg/mL. It also gave an MIC50 (Citrobacter freundii) of no more than 0.06 µg/mL, an MIC90 (Citrobacter freundii) of 2 µg/mL (≈ 6.04 µM) and an MIC50 (Streptococcus pneumoniae [4]) greater than 16 µg/mL. It also gave an MIC90 (Streptococcus pneumoniae [4]) greater than 16 µg/mL, an MIC50 (Streptococcus pyogenes) of 1 µg/mL (≈ 3.02 µM) and an MIC90 (Streptococcus pyogenes) of 4 µg/mL (≈ 12.1 µM). It also gave an MIC50 (Streptococcus viridans) of 1 µg/mL (≈ 3.02 µM), an MIC90 (Streptococcus viridans) of 4 µg/mL (≈ 12.1 µM) and an MIC50 (Acinetobacter baumannii) of 4 µg/mL (≈ 12.1 µM). The MIC90 (Acinetobacter baumannii) was greater than 16 µg/mL, the MIC50 (Pseudomonas aeruginosa) was 4 µg/mL (≈ 12.1 µM) and the MIC90 (Pseudomonas aeruginosa) was greater than 16 µg/mL. It also gave an MIC50 (Haemophilus influenzae) of 0.25 µg/mL (≈ 0.754 µM), an MIC90 (Haemophilus influenzae) of 16 µg/mL (≈ 48.3 µM) and an MIC (Neisseria gonorrhoeae [5]) of 2 µg/mL (≈ 6.04 µM). It also gave an MIC (Neisseria gonorrhoeae [6]) of 1 µg/mL (≈ 3.02 µM) and an MIC (Neisseria gonorrhoeae [7]) of 0.5 µg/mL (≈ 1.51 µM).
`C[C@H]1COc2c(N3CCN(C)CC3)c(F)cc3c(=O)c(C(=O)O)cn1c23.C[C@H]1COc2c(N3CCN(C)CC3)c(F)cc3c(=O)c(C(=O)O)cn1c23.O` [LEVOFLOXACIN] gave an MIC50 (Staphylococcus aureus [8]) of 0.25 µg/mL, an MIC90 (Staphylococcus aureus [8]) of 1 µg/mL and an MIC50 (Staphylococcus aureus [9]) of 0.25 µg/mL. It also gave an MIC90 (Staphylococcus aureus [9]) of 0.25 µg/mL, an MIC50 (Staphylococcus aureus [10]) of 16 µg/mL and an MIC90 (Staphylococcus aureus [10]) of 16 µg/mL. It also gave an MIC50 (Staphylococcus) of 0.5 µg/mL, an MIC90 (Staphylococcus) of 8 µg/mL and an MIC50 [1] of 0.5 µg/mL. For the same compound, the MIC90 [1] was 8 µg/mL, the MIC50 (Enterococcus faecalis [11]) was 2 µg/mL and the MIC90 (Enterococcus faecalis [11]) was greater than 16 µg/mL. The MIC50 (Enterococcus faecalis [12]) was 2 µg/mL, the MIC50 (Enterococcus faecium [13]) was greater than 16 µg/mL and the MIC90 (Enterococcus faecium [13]) was greater than 16 µg/mL. For the same compound, the MIC (Enterococcus faecium [14]) was 2 µg/mL, the MIC50 (Escherichia coli [2]) was greater than 16 µg/mL and the MIC90 (Escherichia coli [2]) was greater than 16 µg/mL. The MIC50 (Escherichia coli [3]) was 0.5 µg/mL, the MIC90 (Escherichia coli [3]) was 1 µg/mL and the MIC50 (Klebsiella pneumoniae) was 2 µg/mL. The MIC90 (Klebsiella pneumoniae) was greater than 16 µg/mL, the MIC50 (Enterobacter cloacae) was 2 µg/mL and the MIC90 (Enterobacter cloacae) was 16 µg/mL. It also gave an MIC50 (Proteus mirabilis) of 2 µg/mL, an MIC90 (Proteus mirabilis) greater than 16 µg/mL and an MIC50 (Citrobacter freundii) of 0.12 µg/mL. The MIC90 (Citrobacter freundii) was 2 µg/mL, the MIC50 (Streptococcus pneumoniae [15]) was 1 µg/mL and the MIC90 (Streptococcus pneumoniae [15]) was 2 µg/mL. The MIC50 (Streptococcus pneumoniae [4]) was 16 µg/mL, the MIC90 (Streptococcus pneumoniae [4]) was greater than 16 µg/mL and the MIC50 (Streptococcus pyogenes) was 1 µg/mL. The MIC90 (Streptococcus pyogenes) was 2 µg/mL, the MIC50 (Streptococcus agalactiae) was 1 µg/mL and the MIC90 (Streptococcus agalactiae) was 2 µg/mL. It also gave an MIC50 (Streptococcus viridans) of 1 µg/mL, an MIC90 (Streptococcus viridans) of 2 µg/mL and an MIC50 (Acinetobacter baumannii) of 2 µg/mL. For the same compound, the MIC90 (Acinetobacter baumannii) was 16 µg/mL, the MIC50 (Pseudomonas aeruginosa) was 8 µg/mL and the MIC90 (Pseudomonas aeruginosa) was greater than 16 µg/mL. It also gave an MIC50 (Haemophilus influenzae) of 0.25 µg/mL, an MIC90 (Haemophilus influenzae) of 8 µg/mL and an MIC (Neisseria gonorrhoeae [5]) of 2 µg/mL. It also gave an MIC (Neisseria gonorrhoeae [6]) of 1 µg/mL and an MIC (Neisseria gonorrhoeae [7]) of 0.5 µg/mL.
